ChEMBL document CHEMBL4837245, “Discovery of VU6028418: A Highly Selective and Orally Bioavailable M4 Muscarinic Acetylcholine Receptor Antagonist” (ACS Med Chem Lett, 2021)

Experiments:
[1] = target: CYP2D6 (Homo sapiens, UniProt P10635); assay: Inhibition of CYP2D6 in human liver microsomes using dextromethorphan as substrate preincubated for 15 mins followed by NADPH addition and measured after 8 mins by LC-MS/MS analysis; type: ADME; details: human, liver microsomes, probe dextromethorphan; time 23 min; read-out: INH
Method in brief: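 Cocktail CYP450 inhibition assay run in human liver microsomes.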

[2] = tested on: P-gp (human); assay: Efflux ratio of apparent permeability basolateral to apical over apical to basolateral side at human P-gp in MDCK-MDR1 cells; type: ADME, cell-based, Canis lupus familiaris; details: dog
Method in brief: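 MDCK cell monolayers overexpressing MDR1 (P-gp). Efflux ratio taken as Papp(B-to-A)/Papp(A-to-B).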

[3] = target: T1, Muscarinic acetylcholine receptor M4 (Homo sapiens, UniProt P08173); assay: Antagonist activity at human muscarinic acetylcholine M4 receptor expressed in CHO cells assessed as inhibition of acetylcholine-induced calcium mobilization; type: functional, cell-based; details: read-out: IC50
T1 sequence (P08173 whole entry): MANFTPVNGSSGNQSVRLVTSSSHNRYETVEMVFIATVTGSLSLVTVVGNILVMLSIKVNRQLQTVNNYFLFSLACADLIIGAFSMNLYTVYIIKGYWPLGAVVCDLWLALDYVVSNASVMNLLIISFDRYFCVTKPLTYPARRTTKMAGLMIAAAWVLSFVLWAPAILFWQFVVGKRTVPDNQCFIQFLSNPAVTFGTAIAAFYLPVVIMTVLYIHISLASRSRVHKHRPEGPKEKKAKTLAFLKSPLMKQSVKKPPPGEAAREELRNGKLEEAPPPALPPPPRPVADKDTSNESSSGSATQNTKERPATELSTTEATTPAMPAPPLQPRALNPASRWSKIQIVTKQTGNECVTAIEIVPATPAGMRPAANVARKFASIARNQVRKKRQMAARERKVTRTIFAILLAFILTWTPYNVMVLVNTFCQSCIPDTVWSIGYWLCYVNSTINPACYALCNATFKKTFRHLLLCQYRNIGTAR

[4] = Volume of distribution at steady state in Sprague-Dawley rat at 1.0 mg/kg, iv measured upto 24 hrs by LC-MS/MS analysis; type: ADME, organism-based; details: in vivo, read-out: Vdss
Method in brief: (§1)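 Pharmacokinetics in Sprague-Dawley rat, CD-1 mouse and beagle dog. Intravenous dose was 1 mg/kg in each species. Oral doses were given as a suspension: 10 mg/kg in rat, 3 mg/kg in mouse and dog. Each parameter is the mean of two to three animals.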

[5] = Cmax in CD-1 mouse at 3 mg/kg, po measured upto 24 hrs by LC-MS/MS analysis; type: ADME, organism-based; design: route oral, dose 3 mg/kg, time <=24; details: in vivo
Method in brief: (§2)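 Single iv and oral (suspension) dosing; iv/po doses 1/10 mg/kg in SD rat, 1/3 mg/kg in CD-1 mouse and beagle dog. Plasma PK parameters are means from two to three animals per species.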

[6] = Tmax in Beagle dog at 3 mg/kg, po measured upto 24 hrs by LC-MS/MS analysis; type: ADME, organism-based, Canis lupus familiaris; details: in vivo; method in brief: as §1
[7] = AUC (0 to infinity) in Sprague-Dawley rat at 10 mg/kg, po measured upto 24 hrs by LC-MS/MS analysis; type: ADME, organism-based; design: route oral, dose 10 mg/kg, time <=24; details: in vivo; method in brief: as §2
[8] = Ratio of free drug concentration in CSF to plasma of Sprague-Dawley rat at 1 mg/kg, iv; type: ADME, organism-based
[9] = tested on: Rattus norvegicus; assay: Reversal of haloperidol-induced catalepsy in rat at 0.3 mg/kg, po relative to control; type: functional
Method in brief: (§3)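 Rat haloperidol-induced catalepsy model with oral test dosing at 0.3, 1 and 3 mg/kg alongside vehicle-treated controls. Read-out is latency to withdraw, also expressed as % reversal of catalepsy. Groups compared by ANOVA.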

[10] = tested on: Rattus norvegicus; assay: Reversal of haloperidol-induced catalepsy in rat at 1.0 mg/kg, po relative to control; type: functional; method in brief: as §3
[11] = Ratio of drug concentration in brain to plasma of rat at 1 mg/kg, po after 1 hr; type: ADME, organism-based
Method in brief: (§4)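 At the end of the catalepsy study, 1 h after a 1 mg/kg oral dose in rats, total brain/plasma (Kp) and unbound brain/plasma (Kp,uu) ratios were determined.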

[12] = Ratio of free drug concentration in brain to plasma of rat at 1 mg/kg, po after 1 hr; type: ADME, organism-based; method in brief: as §4
[13] = target: Cytochrome P450 2C9 (Homo sapiens, UniProt P11712); assay: Time dependent inhibition of CYP2C9 (unknown origin); type: ADME
[14] = target: CYP2B6 (Homo sapiens, UniProt P20813); assay: Induction of CYP2B6 in human hepatocytes relative to control; type: ADME, cell-based, Hepatocyte
[15] = target: Muscarinic acetylcholine receptor M5 (Homo sapiens, UniProt P08912); assay: Antagonist activity at human muscarinic M5 receptor expressed in CHO cells co-expressing Gqi5 assessed as inhibition of acetylcholine-induced calcium mobilization; type: functional
Method in brief: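 CHO cells stably transfected with the given human mAChR subtype. Compound added before an EC80 concentration of acetylcholine; antagonism read as calcium mobilization. One independent determination in triplicate.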

Chain of Cytochrome P450 2C9 (P11712 whole entry): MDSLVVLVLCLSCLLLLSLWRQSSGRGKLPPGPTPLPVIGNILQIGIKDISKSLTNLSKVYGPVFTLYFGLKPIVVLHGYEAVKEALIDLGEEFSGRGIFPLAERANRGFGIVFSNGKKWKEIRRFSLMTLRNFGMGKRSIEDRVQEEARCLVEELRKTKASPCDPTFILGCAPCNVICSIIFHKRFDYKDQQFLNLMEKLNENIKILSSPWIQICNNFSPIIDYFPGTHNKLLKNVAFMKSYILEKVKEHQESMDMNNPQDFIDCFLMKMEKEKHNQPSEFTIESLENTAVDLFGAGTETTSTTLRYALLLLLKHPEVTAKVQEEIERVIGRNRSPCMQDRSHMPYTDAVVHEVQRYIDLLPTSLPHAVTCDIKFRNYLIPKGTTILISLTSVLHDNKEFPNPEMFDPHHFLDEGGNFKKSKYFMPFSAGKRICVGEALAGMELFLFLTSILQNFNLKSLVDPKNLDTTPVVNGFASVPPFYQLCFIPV
Chain of Muscarinic acetylcholine receptor M5 (P08912 whole entry): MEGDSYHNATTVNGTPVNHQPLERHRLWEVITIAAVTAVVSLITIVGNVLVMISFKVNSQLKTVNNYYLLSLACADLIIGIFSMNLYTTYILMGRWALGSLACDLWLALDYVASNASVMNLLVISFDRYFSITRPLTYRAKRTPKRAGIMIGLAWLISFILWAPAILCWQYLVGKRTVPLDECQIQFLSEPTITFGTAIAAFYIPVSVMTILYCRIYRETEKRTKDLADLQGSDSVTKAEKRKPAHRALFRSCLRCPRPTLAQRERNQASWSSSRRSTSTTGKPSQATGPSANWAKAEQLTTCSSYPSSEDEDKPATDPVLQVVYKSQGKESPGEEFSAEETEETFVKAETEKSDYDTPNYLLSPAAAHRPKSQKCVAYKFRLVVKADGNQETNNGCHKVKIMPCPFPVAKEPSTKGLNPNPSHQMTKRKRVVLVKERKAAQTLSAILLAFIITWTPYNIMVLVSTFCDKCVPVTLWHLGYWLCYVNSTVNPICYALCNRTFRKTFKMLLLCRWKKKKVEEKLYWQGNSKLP
Chain of CYP2B6 (P20813 whole entry): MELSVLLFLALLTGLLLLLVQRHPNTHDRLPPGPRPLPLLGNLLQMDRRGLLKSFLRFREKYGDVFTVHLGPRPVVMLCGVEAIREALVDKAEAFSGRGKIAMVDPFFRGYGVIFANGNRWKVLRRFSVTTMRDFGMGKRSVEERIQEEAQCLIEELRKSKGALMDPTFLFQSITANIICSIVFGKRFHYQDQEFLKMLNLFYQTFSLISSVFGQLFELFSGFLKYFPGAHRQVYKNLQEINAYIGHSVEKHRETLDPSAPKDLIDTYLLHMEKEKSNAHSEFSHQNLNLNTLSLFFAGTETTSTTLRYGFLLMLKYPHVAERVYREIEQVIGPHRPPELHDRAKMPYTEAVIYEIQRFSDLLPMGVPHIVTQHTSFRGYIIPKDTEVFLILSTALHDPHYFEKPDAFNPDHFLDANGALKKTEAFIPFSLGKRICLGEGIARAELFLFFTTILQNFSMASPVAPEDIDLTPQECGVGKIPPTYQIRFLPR
Chain of CYP2D6 (P10635 whole entry): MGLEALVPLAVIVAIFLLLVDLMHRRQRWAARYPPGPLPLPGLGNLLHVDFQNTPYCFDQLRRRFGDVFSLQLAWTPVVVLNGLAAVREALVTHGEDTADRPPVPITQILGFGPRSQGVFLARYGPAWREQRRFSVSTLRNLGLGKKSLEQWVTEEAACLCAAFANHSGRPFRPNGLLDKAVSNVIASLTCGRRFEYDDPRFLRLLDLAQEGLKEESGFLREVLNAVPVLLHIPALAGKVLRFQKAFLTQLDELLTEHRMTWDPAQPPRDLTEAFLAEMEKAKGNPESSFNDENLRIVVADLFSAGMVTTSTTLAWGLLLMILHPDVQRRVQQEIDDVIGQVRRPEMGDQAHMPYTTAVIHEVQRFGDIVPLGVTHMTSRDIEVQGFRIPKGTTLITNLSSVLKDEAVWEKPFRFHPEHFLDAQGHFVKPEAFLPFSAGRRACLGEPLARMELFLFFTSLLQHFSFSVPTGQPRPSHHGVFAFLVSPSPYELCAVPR

Fc1cc(F)c(F)c(-c2ccc(N[C@H]3C[C@@H]4CN(CC5CCOCC5)C[C@@H]4C3)nn2)c1
IC50 at 8 min [1]: > 30 µM | efflux ratio [2]: 8.9 | IC50 [3]: 0.0041 µM | Vd [4]: 6.7 L/kg | Cmax [5]: 181 ng/mL | Tmax [6]: 17 h | AUC [7]: 30000 ng·h/mL | Kp uu [8]: 0.24 | Activity [9]: 26.2% | Activity [10]: 50.9% | Kp at 1 h [11]: 3.4 | Kp uu at 1 h [12]: 0.32 | IC50 [13]: > 100 µM | Emax [14]: 2.1% | IC50 [15]: > 10 µM
